The test system of test [1] is FL5.12. Briefly: Downregulation of CD98 expression level in mouse FL5.12A cells at 2.5 uM measured at 3 hrs by flow cytometric analysis. Type of test: functional. An outline of the steps: (§1)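 FL5.12 cells treated at 2.5 µM. Nutrient transporter loss measured as mean ± SEM. Vacuolation scored semi-quantitatively from 0 to 84, roughly twice the percent of cytosol occupied by vacuoles, mean ± SEM.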
(A flow cytometer gives signals particle by particle.)

For test [2], the system named is FL5.12. The experiment in a line: Cytotoxicity against mouse FL5.12A cells after 48 hrs by DAPI staining-based flow cytometric analysis. To be noted: FL5.12, 48 h. Type of test: functional, cell-based.
Test [3] relates to FL5.12. The experiment in a line: Induction of vacuolation in mouse FL5.12A cells assessed as vacuolation score at 2.5 uM measured at 3 hrs by fluorescence microscopic analysis. The test is classed as functional. An outline of the steps:
as §1

Test [4] deals with FL5.12. The experiment in a line: Downregulation of CD98 expression level in mouse FL5.12A cells at 30 uM measured at 3 hrs by flow cytometric analysis. The test is classed as functional.
The subject of test [5] is FL5.12. The experiment in a line: Induction of vacuolation in mouse FL5.12A cells assessed as vacuolation score at 30 uM measured at 3 hrs by fluorescence microscopic analysis. The test is classed as functional.
Test [6] has as its system FL5.12. Briefly: Downregulation of CD98 expression level in mouse FL5.12A cells at 50 uM measured at 3 hrs by flow cytometric analysis.
The subject of test [7] is FL5.12. Briefly: Induction of vacuolation in mouse FL5.12A cells assessed as vacuolation score at 50 uM measured at 3 hrs by fluorescence microscopic analysis. The test is classed as functional.

Usually IC50 stands for the concentration needed to halve the response being measured. Low values mean inhibition by little substance, high ones a need for much substance.

Consider `CCCCCCCCc1ccc(CO[C@H]2CN[C@H](CO)C2)cc1.Cl`, for which the Activity with FL5.12 [1] is reported as 48%; in the test with FL5.12 [3] it was 47. The molecule also had an IC50 in the test with FL5.12 [2] of 3 µM.
Taken in the same sequence, the figures for `CCCCCCCCCCCCCCc1ccc(CO[C@H]2CN[C@H](CO)C2)cc1.Cl` were 19%, 3 and 5.7 µM.
Consider `CCCCCCCCc1ccc(CCC(N)(CO)CO)cc1` [FINGOLIMOD], for which the Activity with FL5.12 [1] was determined as 68%; in the test on FL5.12 [3], 82. In addition, in the test on FL5.12 [2], the IC50 was 2.4 µM.
Turning to `CCCCCCCCc1ccc(CO[C@@H]2C[C@@H](CO)N(C(=N)N)C2)cc1.Cl.Cl`, the figures for the Activity in the test on FL5.12 [4] and with FL5.12 [5] were 34% and 0, respectively. This molecule yielded an IC50 with FL5.12 [2] of 17.3 µM.
For `CCCCCCCCCCCCCCc1ccc(CO[C@@H]2CN[C@@H](CO)C2)cc1.Cl`, the results for the Activity in the test with FL5.12 [1] and with FL5.12 [3] were 12% and 4, respectively. In addition, in the test on FL5.12 [2], the IC50 is 10.5 µM.
Take `CCCCCCCCc1ccc([C@H]2CCN[C@@H]2CO)cc1.Cl`: the Activity in the test with FL5.12 [1] is reported as 54%; with FL5.12 [3] it was 81. In addition, the IC50 with FL5.12 [2] came out at 1.9 µM.
As for `CCCCCCCCc1ccc(CO[C@@H]2CN[C@@H](CO)C2)cc1.Cl`, the results for the Activity in the test with FL5.12 [1] and in the test with FL5.12 [3] were 63% and 33, respectively. Besides, the midpoint of inhibition in the test on FL5.12 [2], the IC50, lay at 2 µM.
Taken in the same sequence, the figures for `CCCCCCc1ccc(CO[C@@H]2CN[C@@H](CO)C2)cc1.Cl` were 30%, 0 and 2.7 µM.
In the same order, the values of `CCCCCCCCC/C=C/CO[C@H]1CN[C@H](CO)C1.Cl` are 30%, 20 and 3.3 µM.
In the same order, the values of `CCCCCCCCCCCCO[C@H]1CN[C@H](CO)C1.Cl` are 45%, 36 and 2.5 µM.
On to `CCCCCCCCCC/C=C/c1ccc(CO[C@@H]2CN[C@@H](CO)C2)cc1.Cl`, for which the figures for the Activity in the test on FL5.12 [1] and with FL5.12 [3] were 52% and 33, respectively. This molecule displayed an IC50 in the test on FL5.12 [2] of 2.8 µM.
With `CCCCCCCCCCCCC/C=C/[C@@H](O)[C@@H](N)CO` [SPHINGOSINE], the Activity turned out to be 48% in the test on FL5.12 [1] and 57 in the test with FL5.12 [3]. In the test with FL5.12 [2], this molecule gave an IC50 of 3.6 µM.
Turning to `CCCCCCCCc1ccc(CO[C@H]2C[C@H](CO)N(C(=N)N)C2)cc1.Cl.Cl`, the Activity with FL5.12 [4] was 35%; in the test with FL5.12 [5], 0. Moreover, in the test on FL5.12 [2], the concentration for half-maximal inhibition (IC50) worked out at 14.2 µM.
Consider `CCCCCCCCCCCC/C=C/c1ccc(CO[C@H]2CN[C@H](CO)C2)cc1.Cl`, for which the Activity in the test on FL5.12 [1] turned out to be 20%; with FL5.12 [3] it was 1. The same molecule returned an IC50 in the test with FL5.12 [2] of 7.3 µM.
Take `CCCCCCCCCCc1ccc(CO[C@H]2CN[C@H](CO)C2)cc1.Cl`: the Activity in the test with FL5.12 [1] came out at 28%; with FL5.12 [3], 36. This molecule displayed an IC50 with FL5.12 [2] of 3.6 µM.
For the molecule `CCCCCC/C=C/c1ccc(CO[C@H]2C[C@H](CO)N(C)C2)cc1.Cl`, the Activity amounted to 31% in the test with FL5.12 [1] and 26 in the test on FL5.12 [3]. In the test with FL5.12 [2], this molecule yielded an IC50 of 1.9 µM.
Taken in the same sequence, the figures for `CCCC/C=C/c1ccc(CO[C@H]2CN[C@H](CO)C2)cc1.Cl` were 9%, 5 and 5.7 µM.
Taken in the same sequence, the figures for `CCCCCCCCCCCC/C=C/c1ccc(CO[C@@H]2CN[C@@H](CO)C2)cc1.Cl` were 19%, 8 and 5.1 µM.
`CCCCCCCCc1ccc([C@H]2CCN(C(C)=O)[C@@H]2CO)cc1`: the Activity with FL5.12 [1] worked out at 40%; with FL5.12 [3], 0. Besides, the IC50 in the test on FL5.12 [2] was 39.7 µM.
Taken in the same sequence, the figures for `CCCCCCCCC/C=C/CO[C@@H]1CN[C@@H](CO)C1.Cl` were 34%, 9 and 2.6 µM.
In the same order, the values of `CCCCCCCCCCCCC/C=C/[C@@H](O)[C@H](CO)N(C)C` [DIMETHYLSPINGOSINE] are 69%, 72 and 0.8 µM.
Taken in the same sequence, the figures for `CCCC/C=C/c1ccc(CO[C@@H]2CN[C@@H](CO)C2)cc1.Cl` were 30%, 0 and 5.5 µM.
Turning to `CCCCCCCCCCCCc1ccc(CO[C@H]2CN[C@H](CO)C2)cc1.Cl`, the Activity with FL5.12 [1] is on record as 14%; in the test on FL5.12 [3], 30. This molecule showed an IC50 in the test with FL5.12 [2] of 3.9 µM.
Consider `CCCCCC/C=C/c1ccc([C@H]2CCN(C(C)=O)[C@@H]2CO)cc1`, for which the values for the Activity with FL5.12 [1] and with FL5.12 [3] were 40% and 2, respectively. The same molecule yielded an IC50 in the test with FL5.12 [2] of 46.2 µM.
Take `CCCCCCCCCC/C=C/c1ccc(CO[C@H]2CN[C@H](CO)C2)cc1.Cl`: the figures for the Activity in the test with FL5.12 [1] and in the test on FL5.12 [3] were 40% and 76, respectively. 2.4 µM corresponded to half-maximal inhibition in the test on FL5.12 [2] (IC50).
Regarding `CCCCCCCCc1ccc([C@@H]2CCN[C@H]2CO)cc1.Cl`, the Activity was 47% in the test on FL5.12 [1] and 53 with FL5.12 [3]. 1.7 µM corresponded to half-maximal inhibition in the test on FL5.12 [2] (IC50).
For `CCCCCCCCCCCCC/C=C/[C@@H](O)[C@H](CO)NC(C)=O` (stereo in doubt; 9), the Activity in the test on FL5.12 [6] came to 47%; in the test with FL5.12 [7], 0. This molecule also displayed an IC50 in the test with FL5.12 [2] of 33 µM.
In the case of `CCCCCCCCCCCCO[C@@H]1CN[C@@H](CO)C1.Cl`, the Activity is reported as 57% with FL5.12 [1] and 53 with FL5.12 [3]. Inhibition with FL5.12 [2] was half-maximal at 1.2 µM (IC50).
In the same order, the values of `CCCCCCCCCCCCCCC[C@@H](O)[C@@H](N)CO` [DIHYDROSPINGOSINE] are 47%, 38 and 3.5 µM.
In the same order, the values of `CCCCCCCCCCCCc1ccc(CO[C@@H]2CN[C@@H](CO)C2)cc1.Cl` are 13%, 3 and 10.1 µM.
`CCCCCC/C=C/c1ccc(CO[C@@H]2CN[C@@H](CO)C2)cc1.Cl`: the Activity came to 64% with FL5.12 [1] and 27 with FL5.12 [3]. This molecule also displayed an IC50 in the test on FL5.12 [2] of 1.4 µM.
For the molecule `CCCCCCCCc1ccc(CO[C@H]2C[C@H](CO)N(C(C)=O)C2)cc1`, the Activity in the test with FL5.12 [6] turned out to be 37%; with FL5.12 [7], 1. The molecule also registered an IC50 in the test with FL5.12 [2] of 29.7 µM.
`CCCCCC/C=C/c1ccc(CO[C@H]2CN[C@H](CO)C2)cc1.Cl`: the results for the Activity in the test with FL5.12 [1] and with FL5.12 [3] were 41% and 70, respectively. In addition, it took 2.4 µM to reach half-maximal inhibition in the test on FL5.12 [2] (IC50).
In the same order, the values of `CCCCCC/C=C/c1ccc([C@H]2CCN[C@@H]2CO)cc1.Cl` are 58%, 84 and 1.7 µM.

Values taken from ChEMBL document CHEMBL4425177, “Effects of stereochemistry, saturation, and hydrocarbon chain length on the ability of synthetic constrained azacyclic sphingolipids to trigger nutrient transporter down-regulation, vacuolation, and cell death” (Bioorg Med Chem, 2016).
